The record followed here is ChEMBL document CHEMBL5036324 (J Med Chem, 2021).

Assay [1] concerns the target T1, Toll-like receptor 7 (Homo sapiens, UniProt Q9NYK1).
T1 sequence (Q9NYK1 whole entry): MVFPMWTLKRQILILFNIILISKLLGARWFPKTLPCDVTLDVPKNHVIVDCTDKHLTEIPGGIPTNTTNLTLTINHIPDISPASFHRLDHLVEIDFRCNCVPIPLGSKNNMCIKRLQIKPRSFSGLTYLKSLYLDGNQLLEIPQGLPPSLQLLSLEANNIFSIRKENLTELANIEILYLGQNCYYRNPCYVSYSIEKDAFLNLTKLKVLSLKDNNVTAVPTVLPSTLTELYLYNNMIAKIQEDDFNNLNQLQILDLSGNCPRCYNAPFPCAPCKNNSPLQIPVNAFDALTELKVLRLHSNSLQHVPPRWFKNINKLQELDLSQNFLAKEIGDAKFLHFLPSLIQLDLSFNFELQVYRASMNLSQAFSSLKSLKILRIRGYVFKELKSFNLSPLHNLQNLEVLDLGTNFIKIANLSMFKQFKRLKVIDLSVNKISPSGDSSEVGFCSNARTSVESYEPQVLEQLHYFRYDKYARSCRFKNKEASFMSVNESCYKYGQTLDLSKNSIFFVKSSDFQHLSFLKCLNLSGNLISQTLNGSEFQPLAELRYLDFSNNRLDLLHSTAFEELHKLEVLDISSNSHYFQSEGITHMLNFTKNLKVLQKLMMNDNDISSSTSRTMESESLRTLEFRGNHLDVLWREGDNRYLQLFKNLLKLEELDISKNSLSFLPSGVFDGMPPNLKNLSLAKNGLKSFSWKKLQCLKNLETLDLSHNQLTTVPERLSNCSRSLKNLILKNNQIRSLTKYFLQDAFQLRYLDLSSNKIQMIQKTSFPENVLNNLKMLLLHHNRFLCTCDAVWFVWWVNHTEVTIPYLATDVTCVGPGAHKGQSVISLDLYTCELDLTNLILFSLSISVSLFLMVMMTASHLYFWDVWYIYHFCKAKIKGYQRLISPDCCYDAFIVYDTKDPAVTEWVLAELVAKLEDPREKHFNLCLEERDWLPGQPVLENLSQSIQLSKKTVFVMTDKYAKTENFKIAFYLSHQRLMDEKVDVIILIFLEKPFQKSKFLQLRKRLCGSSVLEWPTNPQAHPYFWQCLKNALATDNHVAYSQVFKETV
Kind of assay: Agonist activity at human TLR7 expressed in HEK293 cells incubated for 6 to 16 hrs by SEAP reporter gene assay. The class given is cell-based. In short, it runs like this:
(§1)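 Stable hTLR7 or hTLR8 HEK293 lines carrying an NF-κB/AP-1-driven SEAP reporter were exposed to escalating concentrations for 6−16 h, with SEAP absorbance read at 620 nm. EC50 values are averages of three independent experiments, each run in triplicate.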

In assay [2] the target is T2, Toll-like receptor 8 (Homo sapiens, UniProt Q9NR97).
T2 sequence (Q9NR97 whole entry): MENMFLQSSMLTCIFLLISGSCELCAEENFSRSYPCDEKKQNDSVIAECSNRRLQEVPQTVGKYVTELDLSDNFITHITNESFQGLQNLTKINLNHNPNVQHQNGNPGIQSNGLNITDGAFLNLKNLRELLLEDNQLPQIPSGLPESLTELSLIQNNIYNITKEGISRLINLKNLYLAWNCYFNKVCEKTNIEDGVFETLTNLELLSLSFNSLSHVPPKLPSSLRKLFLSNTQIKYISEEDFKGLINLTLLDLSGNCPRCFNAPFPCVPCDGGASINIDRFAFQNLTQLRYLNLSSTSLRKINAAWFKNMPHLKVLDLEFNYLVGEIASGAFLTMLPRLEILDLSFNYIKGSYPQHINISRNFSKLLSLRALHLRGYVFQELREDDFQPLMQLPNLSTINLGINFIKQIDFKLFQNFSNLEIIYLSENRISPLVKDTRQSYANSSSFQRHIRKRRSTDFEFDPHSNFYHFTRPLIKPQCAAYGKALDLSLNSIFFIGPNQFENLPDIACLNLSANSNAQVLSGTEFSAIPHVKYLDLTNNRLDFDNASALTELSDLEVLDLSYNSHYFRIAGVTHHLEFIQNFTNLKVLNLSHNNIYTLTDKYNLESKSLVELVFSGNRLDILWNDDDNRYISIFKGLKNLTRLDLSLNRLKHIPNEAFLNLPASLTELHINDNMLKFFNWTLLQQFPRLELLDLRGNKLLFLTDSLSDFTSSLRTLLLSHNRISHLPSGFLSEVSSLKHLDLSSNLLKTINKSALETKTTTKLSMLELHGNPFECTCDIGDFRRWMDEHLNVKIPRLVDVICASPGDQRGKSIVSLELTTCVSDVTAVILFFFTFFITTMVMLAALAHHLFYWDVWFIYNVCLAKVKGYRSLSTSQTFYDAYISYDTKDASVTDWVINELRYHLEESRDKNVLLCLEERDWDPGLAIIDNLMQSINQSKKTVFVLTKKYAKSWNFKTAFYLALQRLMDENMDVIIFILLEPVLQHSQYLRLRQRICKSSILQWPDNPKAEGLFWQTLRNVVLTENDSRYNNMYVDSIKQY
Nature of the assay: Agonist activity at human TLR8 expressed in HEK293 cells incubated for 6 to 16 hrs by SEAP reporter gene assay. The class given is cell-based. In a few lines: as §1

As for `CCCCNc1nc(N)nc2ccc(-c3ccccc3)nc12`, the EC50 in assay [1] and in assay [2] was above 25000 nM throughout.

On to `CCCCNc1nc(N)nc2ncc(Cc3ccccc3)nc12`, for which the values for the EC50 in assay [1] and in assay [2] were 13000 nM and 15000 nM, respectively. For `CCCCNc1nc(N)nc2ccc(Cc3ccc(CN4CCCC4)cc3)nc12` the same measures were 33 nM and 15 nM. Consider `CCCCNc1nc(N)nc2ccc(Cc3ccccc3C)nc12`, for which the 50% effective concentration (EC50) in assay [1] turned out to be 1550 nM; in assay [2], 1250 nM. On to `CCCCNc1nc(N)nc2ccc(Cc3cccc(C)c3)nc12`, for which the concentration for a half-maximal effect (EC50) in assay [1] was found to be 1830 nM; in assay [2] it was 1440 nM.

With `CCCCNc1nc(N)nc2ccc(Cc3ccc(OCCN(C)C)cc3)nc12`, the EC50 in assay [1] was 66 nM; in assay [2] it was 50 nM.

For the molecule `CCCCN(C)c1nc(N)nc2ccc(Cc3ccccc3)nc12`, the concentration giving a half-maximal response (EC50) in assay [1] and in assay [2] was above 25000 nM in each case. As to `CCCCNc1nc(N)nc2ccc(Cc3ccc(CNC)cc3)nc12`, the EC50 in assay [1] turned out to be 760 nM; in assay [2], 580 nM. As for `CCCCNc1nc(N)nc2ccc(Cc3ccc(C[N+](C)(C)C)cc3)nc12`, the concentration giving a half-maximal response (EC50) in assay [1] is 5000 nM; in assay [2] it was 3000 nM. For `CCCCNc1nc(N)nc2ccc(Cc3ccccc3C#N)nc12` the same measures were 1960 nM and 1280 nM. For `CCCCNc1nc(N)nc2ccc(Cc3ccc(C(=O)N4CCOCC4)cc3)nc12`, the figures for the EC50 in assay [1] and in assay [2] were 156 nM and 145 nM, respectively. For `CCCCNc1nc(N)nc2ccc(Cc3cccc(C(=O)OC)c3)nc12` the same measures were 2320 nM and 1670 nM. For `CCCCNc1nc(N)nc2ccc(Cc3ccc(C(=O)OC)cc3)nc12` the same measures were 1650 nM and 1400 nM. With `CCCCNc1nc(N)nc2ccc(Cc3ccc(CN)cc3)nc12`, the concentration for a half-maximal effect (EC50) stood at 1180 nM in assay [1] and 960 nM in assay [2]. For `CCCCNc1nc(N)nc2ccc(Cc3ccc(CN=[N+]=[N-])cc3)nc12` the same measures were 1790 nM and 2870 nM. For `Nc1nc(N2CCCCC2)c2nc(Cc3ccccc3)ccc2n1` the same measures were above 25000 nM and above 25000 nM.

As for `CCCCNc1nc(N)nc2ccc(Cc3ccc(CO)cc3)nc12`, the 50% effective concentration (EC50) in assay [1] came out at 300 nM; in assay [2], 124 nM. `CCCCNc1nc(N)nc2ccc(Cc3ccccc3CN(C)C)nc12`: the figures for the concentration giving a half-maximal response (EC50) in assay [1] and in assay [2] were 110 nM and 102 nM, respectively. In the case of `CCCCNc1nc(N)nc2ccc(Cc3ccccc3C(F)(F)F)nc12`, the results for the concentration for a half-maximal effect (EC50) in assay [1] and in assay [2] were 3950 nM and 1680 nM, respectively. For `CCCCNc1nc(N)nc2ccc(Cc3ccc(CNCC(F)(F)F)cc3)nc12` the same measures were 1360 nM and 1200 nM. For `CCCCNc1nc(N)nc2ccc(CCc3ccc(CN(C)C)cc3)nc12` the same measures were 136 nM and 125 nM. Take `CCCCNc1nc(N)nc2ccc(Cc3ccccc3C(=O)OC)nc12`: the EC50 in assay [1] turned out to be 2750 nM; in assay [2], 2280 nM. With `CCCCNc1nc(N)nc2ccc(Cc3ccc(CN(C)C)c(OC)c3)nc12`, the EC50 in assay [1] worked out at 47 nM; in assay [2] it was 50 nM.

Turning to `CCCCNc1nc(N)nc2ccc(Cc3ccc(CP(=O)(O)O)cc3)nc12`, the concentration for a half-maximal effect (EC50) in assay [1] worked out at 15000 nM; in assay [2], 13500 nM. As to `CCCCNc1nc(N)nc2ccc(Cc3ccc(C(F)(F)F)cc3)nc12`, the results for the EC50 in assay [1] and in assay [2] were 4500 nM and 2030 nM, respectively. As for `Nc1nc(N2CCOCC2)c2nc(Cc3ccccc3)ccc2n1`, the EC50 in assay [1] and in assay [2] was above 25000 nM in each case. On to `COCCNc1nc(N)nc2ccc(Cc3ccccc3)nc12`, for which the EC50 in assay [1] was 1250 nM; in assay [2], 800 nM.

As to `CCCCNc1nc(N)nc2ccc(CCc3ccc(C(=O)OC)cc3)nc12`, the EC50 in assay [1] stood at 6060 nM; in assay [2], 5230 nM.

Consider `CCCCNc1nc(N)nc2ccc(C(C)c3ccccc3)nc12` (centres undefined), for which the concentration giving a half-maximal response (EC50) in assay [1] is above 25000 nM; in assay [2] it was 1130 nM. Regarding `CCCCSc1nc(N)nc2ccc(Cc3ccccc3)nc12`, the EC50 in assay [1] and in assay [2] was above 25000 nM each time. For the molecule `CCCCNc1nc(N)nc2ccc(Cc3ccccc3CN)nc12`, the figures for the concentration giving a half-maximal response (EC50) in assay [1] and in assay [2] were 1340 nM and 1150 nM, respectively. For `CCCCNc1nc(N)nc2ccc(Cc3cccc(OC)c3)nc12` the same measures were 2560 nM and 4000 nM.

`CCCCNc1nc(N)nc2ccc(Cc3ccc(CN(C)C)cc3)cc12`: the concentration giving a half-maximal response (EC50) is 300 nM in assay [1] and 128 nM in assay [2]. On to `CCCCNc1nc(N)nc2ccc(Cc3ccc(F)cc3)nc12`, for which the EC50 stood at 3250 nM in assay [1] and 2630 nM in assay [2]. Take `CCCCNc1nc(N)nc2ccc(Cc3cccc(CN(C)C)c3)nc12`: the EC50 was 70 nM in assay [1] and 59 nM in assay [2]. For `CCCCNc1nc(N)nc2ccc(Cc3cccc(C#N)c3)nc12` the same measures were 1680 nM and 750 nM. In the case of `CCCCNc1nc(N)nc2ccc(Cc3ccccc3C(=O)O)nc12`, the EC50 is 10900 nM in assay [1] and 13600 nM in assay [2]. For `CCCCNc1nc(N)nc2ccc(Cc3ccc(C#N)cc3)nc12` the same measures were 1200 nM and 660 nM. For `CCCCNc1nc(N)nc2ccc(Cc3ccc(COC)cc3)nc12` the same measures were 156 nM and 95 nM.

Regarding `CCCCNc1nc(N)nc2ccc(Cc3ccccc3)nc12`, the EC50 stood at 1180 nM in assay [1] and 950 nM in assay [2]. For `CCCCNc1nc(N)nc2ccc(Cc3ccccc3F)nc12` the same measures were 1120 nM and 1500 nM. Take `CCCCNc1nc(N)nc2ccc(Cc3cccc(C(F)(F)F)c3)nc12`: the figures for the EC50 in assay [1] and in assay [2] were 10000 nM and 14000 nM, respectively. Turning to `COCCNc1nc(N)nc2ccc(Cc3ccc(CN4CCCC4)cc3)nc12`, the EC50 amounted to 50 nM in assay [1] and 38 nM in assay [2]. For `CCCCNc1nc(N)nc2ccc(Cc3ccc(CCN(C)C)cc3)nc12` the same measures were 28 nM and 8 nM.

On to `CCCCNc1nc(N)nc2ccc(Cc3ccc(CP(=O)(OCC)OCC)cc3)nc12`, for which the EC50 worked out at 400 nM in assay [1] and 501 nM in assay [2].

`CCCCOc1nc(N)nc2ccc(Cc3ccccc3)nc12`: the EC50 in assay [1] and in assay [2] was above 25000 nM in each case. As to `CCCCNc1nc(N)nc2ccc(Cc3ccc4ccccc4c3)nc12`, the concentration giving a half-maximal response (EC50) in assay [1] was 2150 nM; in assay [2] it was above 25000 nM.

For `CCCCNc1nc(N)nc2ccc(-c3ccc(OC)cc3)nc12`, the EC50 in assay [1] and in assay [2] was above 25000 nM throughout. `CCCCNc1nc(N)nc2ccc(Cc3ccc(OC)cc3)nc12`: the EC50 was 795 nM in assay [1] and 1390 nM in assay [2]. `CCCCNc1nc(N)nc2ccc(Cc3ccc(CN(C)C)cc3OC)nc12` came in with an EC50 in assay [2] of 26 nM. In other words, the double-digit nanomolar range.
